From ChEMBL document CHEMBL4382218, “Design, synthesis and antifungal evaluation of borrelidin derivatives” (Bioorg Med Chem, 2018)
Values after ≈ are worked out from the molar mass of the structure shown. Active and inactive are the calls of the source. No cut-off for these calls is given here.

Legend:
[1] = Selectivity index, ratio of IC50 for HEK293T cells to MIC for Aspergillus fumigatus CCTCC AF 93048; format: toxicity; details: human, read-out: Selectivity Index
[2] = Selectivity index, ratio of IC50 for HEK293T cells to MIC for Candida parapsilosis ATCC 22019; format: toxicity; details: human, read-out: Selectivity Index
[3] = Selectivity index, ratio of IC50 for HEK293T cells to MIC for Candida albicans ATCC MYA-2876; format: toxicity; details: human, read-out: Selectivity Index
Aspergillus fumigatus [4] = test: Antifungal activity against Aspergillus fumigatus CCTCC AF 93048 after 48 hrs by micro broth dilution method; format: functional; details: CCTCC AF 93048, 48 h
In short: (§1)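 Broth microdilution in RPMI-1640 (NaHCO3, MOPS, pH 7.0). Compounds are dissolved in DMSO and serially diluted 2-fold to eight concentrations, with stocks of […]. Fungal inocula are 2 × 10³ cfu/mL. Plates are incubated 48 h at 28 °C. The MIC is the lowest concentration with no turbidity, and the highest concentration tested is 100 μg/mL.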

HEK-293T = test: Cytotoxicity against HEK293T cells assessed as growth inhibition after 48 hrs by MTT assay; format: cell-based; details: Homo sapiens
In short: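 293T cells are grown in DMEM with 10% FBS, L-glutamine and penicillin/streptomycin at 37 °C in 5% CO₂. Cells are seeded at 7 × 10³ per well and exposed to six concentrations (0.33-100.0 μM) for 48 h. MTT is then added for 4 h, formazan is dissolved in DMSO and read at 570 nm. IC50 comes from non-linear regression, n = 3 independent experiments.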

Candida albicans [5] = test: Antifungal activity against Candida albicans ATCC MYA-2876 at 100 ug/ml after 48 hrs by micro broth dilution method; format: functional, organism-based; in short: as §1
Candida parapsilosis [6] = test: Antifungal activity against Candida parapsilosis ATCC 22019 at 100 ug/ml after 48 hrs by micro broth dilution method; format: functional, organism-based; in short: as §1
Aspergillus fumigatus [7] = test: Antifungal activity against Aspergillus fumigatus CCTCC AF 93048 at 100 ug/ml after 48 hrs by micro broth dilution method; format: functional, organism-based; in short: as §1
Candida albicans [8] = test: Antifungal activity against Candida albicans ATCC MYA-2876 after 48 hrs by micro broth dilution method; format: functional; details: ATCC MYA-2876, 48 h; in short: as §1
Candida parapsilosis [9] = test: Antifungal activity against Candida parapsilosis ATCC 22019 after 48 hrs by micro broth dilution method; format: functional; details: Lodderomyces parapsilosis, ATCC 22019, 48 h; in short: as §1

Row | SMILES | MIC (Aspergillus fumigatus [4]) [µg/mL] | MIC (Candida albicans [8]) [µg/mL] | MIC (Candida parapsilosis [9]) [µg/mL] | selectivity ratio [1] | selectivity ratio [2] | selectivity ratio [3] | IC50 (HEK-293T) [µg/mL] | Activity (Candida albicans [5]) | Activity (Candida parapsilosis [6]) | Activity (Aspergillus fumigatus [7])
1 | C[C@@H]1C[C@H](C)C[C@H](C)[C@@H](O)CC(=O)O[C@H]([C@@H]2CCC[C@H]2C(=O)OCCn2ccnc2)C/C=C/C=C(/C#N)[C@H](O)[C@@H](C)C1 | 25 (≈ 42.8 µM) | – | – | 0.72 | < 0.18 | < 0.18 | 18.1 (≈ 31 µM) | – | – | –
2 | C[C@@H]1C[C@H](C)C[C@H](C)[C@@H](O)CC(=O)O[C@H]([C@@H]2CCC[C@H]2C(=O)OCCN2CCN(CC3CCCCC3)CC2)C/C=C/C=C(/C#N)[C@H](O)[C@@H](C)C1 | 25 (≈ 35.8 µM) | – | – | 0.92 | < 0.23 | < 0.23 | 23 (≈ 33 µM) | inactive | inactive | –
3 | C[C@@H]1C[C@H](C)C[C@H](C)[C@@H](O)CC(=O)O[C@H]([C@@H]2CCC[C@H]2C(=O)OCCN2CCN(CCC3OCCO3)CC2)C/C=C/C=C(/C#N)[C@H](O)[C@@H](C)C1 | 12.5 (≈ 17.8 µM) | – | – | > 5.61 | < 0.7 | < 0.7 | > 70.1 | inactive | inactive | –
4 | C[C@@H]1C[C@H](C)C[C@H](C)[C@@H](O)CC(=O)O[C@H]([C@@H]2CCC[C@H]2C(=O)O)C/C=C/C=C(/C#N)[C@H](O)[C@@H](C)C1 [BORRELIDIN] | – | – | 50 (≈ 102 µM) | < 0.14 | 0.28 | < 0.14 | 14 (≈ 28.5 µM) | inactive | – | inactive
5 | C[C@@H]1[C@H](O)[C@@H](C)/C=C/C=C/C=C/C=C/C=C/C=C/C=C/[C@H](O[C@@H]2O[C@H](C)[C@@H](O)[C@H](N)[C@@H]2O)C[C@@H]2O[C@](O)(C[C@@H](O)C[C@@H](O)[C@H](O)CC[C@@H](O)C[C@@H](O)CC(=O)O[C@H]1C)C[C@H](O)[C@H]2C(=O)O [AMPHOTERICIN B] | 2 (≈ 2.16 µM) | 2 (≈ 2.16 µM) | 1 (≈ 1.08 µM) | – | – | – | – | – | – | –
6 | C[C@@H]1C[C@H](C)C[C@H](C)[C@@H](O)CC(=O)O[C@H]([C@@H]2CCC[C@H]2C(=O)O)C/C=C/C=C(/C(N)=O)[C@H](O)[C@@H](C)C1 | > 100 | > 100 | > 100 | – | – | – | – | inactive | inactive | inactive
7 | C[C@@H]1C[C@H](C)C[C@H](C)[C@@H](O)CC(=O)O[C@H]([C@@H]2CCC[C@H]2C(=O)OCCN(C)C)C/C=C/C=C(/C#N)[C@H](O)[C@@H](C)C1 | – | 100 (≈ 178 µM) | 100 (≈ 178 µM) | < 0.39 | 0.39 | 0.39 | 39.2 (≈ 70 µM) | – | – | inactive
8 | C[C@@H]1C[C@H](C)C[C@H](C)[C@@H](O)CC(=O)O[C@H]([C@@H]2CCC[C@H]2C(=O)OCCN2CCN(CC3CC3)CC2)C/C=C/C=C(/C#N)[C@H](O)[C@@H](C)C1 | 50 (≈ 76.2 µM) | – | – | 0.34 | < 0.17 | < 0.17 | 17 (≈ 26 µM) | inactive | inactive | –
9 | COC(=O)[C@@H](Cc1c[nH]c2ccccc12)NC(=O)[C@@H]1CCC[C@H]1[C@@H]1C/C=C/C=C(/C#N)[C@H](O)[C@@H](C)C[C@H](C)C[C@H](C)C[C@H](C)[C@@H](O)CC(=O)O1 | – | – | – | – | – | – | – | inactive | inactive | inactive
10 | C[C@@H]1C[C@H](C)C[C@H](C)[C@@H](O)CC(=O)O[C@H]([C@@H]2CCC[C@H]2C(=O)OCCc2ccccc2)C/C=C/C=C(/C#N)[C@H](O)[C@@H](C)C1 | – | – | – | – | – | – | – | inactive | inactive | inactive

Further lines, with some results ahead:

Row | MIC (Aspergillus fumigatus [4]) [µg/mL] | MIC (Candida albicans [8]) [µg/mL] | MIC (Candida parapsilosis [9]) [µg/mL] | SMILES | selectivity ratio [1] | selectivity ratio [2] | selectivity ratio [3] | IC50 (HEK-293T) [µg/mL] | Activity (Candida albicans [5]) | Activity (Candida parapsilosis [6]) | Activity (Aspergillus fumigatus [7])
11 | 12.5 (≈ 19.5 µM) | – | – | C=CCN1CCN(CCOC(=O)[C@@H]2CCC[C@H]2[C@@H]2C/C=C/C=C(/C#N)[C@H](O)[C@@H](C)C[C@H](C)C[C@H](C)C[C@H](C)[C@@H](O)CC(=O)O2)CC1 | 1.76 | < 0.22 | < 0.22 | 22 (≈ 34.3 µM) | inactive | inactive | –
12 | – | 100 (≈ 166 µM) | 100 (≈ 166 µM) | C[C@@H]1C[C@H](C)C[C@H](C)[C@@H](O)CC(=O)O[C@H]([C@@H]2CCC[C@H]2C(=O)OCCN2CCOCC2)C/C=C/C=C(/C#N)[C@H](O)[C@@H](C)C1 | < 0.28 | 0.28 | 0.28 | 28 (≈ 46.5 µM) | – | – | inactive
13 | 50 (≈ 83.2 µM) | 100 (≈ 166 µM) | 100 (≈ 166 µM) | C[C@@H]1C[C@H](C)C[C@H](C)[C@@H](O)CC(=O)O[C@H]([C@@H]2CCC[C@H]2C(=O)OCCN2CCCCC2)C/C=C/C=C(/C#N)[C@H](O)[C@@H](C)C1 | 0.55 | 0.28 | 0.28 | 27.6 (≈ 46 µM) | – | – | –
14 | 50 (≈ 85.2 µM) | 50 (≈ 85.2 µM) | 12.5 (≈ 21.3 µM) | C[C@@H]1C[C@H](C)C[C@H](C)[C@@H](O)CC(=O)O[C@H]([C@@H]2CCC[C@H]2C(=O)OCCN2CCCC2)C/C=C/C=C(/C#N)[C@H](O)[C@@H](C)C1 | 0.71 | 2.81 | 0.71 | 35.2 (≈ 60 µM) | – | – | –
15 | 50 (≈ 81.2 µM) | 100 (≈ 162 µM) | 25 (≈ 40.6 µM) | C[C@@H]1C[C@H](C)C[C@H](C)[C@@H](O)CC(=O)O[C@H]([C@@H]2CCC[C@H]2C(=O)OCCN2CCN(C)CC2)C/C=C/C=C(/C#N)[C@H](O)[C@@H](C)C1 | 1.17 | 2.34 | 0.58 | 58.5 (≈ 94.9 µM) | – | – | –
